Test results published in ChEMBL document CHEMBL1155785 (Bioorg Med Chem, 2008).
Values belong to the compound of their own block, whether it stands above or below them. The source made the active and inactive calls. No cut-off for these calls is given here.

Legend:
[1] = target: T1, Receptor-type tyrosine-protein phosphatase F (Homo sapiens, UniProt P10586); assay: Inhibition of human recombinant LAR
[2] = target: T1, Receptor-type tyrosine-protein phosphatase F; assay: Inhibition of human recombinant LAR at 20 ug/mL
How it was run: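 Single-concentration test at 20 µg/mL. Recombinant LAR (300 nM) was preincubated 10 min with compound at pH 8.0 (Tris/NaCl/EDTA/DTT). Hydrolysis of 2 mM pNPP (stock in substrate buffer) was then followed at pH 6.0 MES buffer, room temperature. Initial rate was taken at 405 nm and expressed as % inhibition.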

[3] = target: T1, Receptor-type tyrosine-protein phosphatase F; assay: Inhibition of LAR
How it was run: (§1)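 Recombinant LAR (300 nM) was preincubated 10 min with inhibitor in DMSO in pH 8.0 buffer (50 mM Tris, 50 mM NaCl, 2 mM EDTA, 2 mM DTT). Reaction was started with pH 6.0 MES substrate buffer holding 2 mM pNPP, at room temperature. pNP release was read continuously at 405 nm, using the initial linear rate. IC50 came from a Hill-equation nonlinear fit, mean ± SD of three replicates.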

[4] = target: T1, Receptor-type tyrosine-protein phosphatase F; assay: Inhibition of dialyzed human LAR assessed as recovery of enzyme activity at 20 uM after 24 hrs
How it was run: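 LAR (1500 nM) was preincubated 10 min at pH 8.0 with 20 µM inhibitor or 2% DMSO, then dialyzed against enzyme buffer. Aliquots were withdrawn at set times up to 24 h and assayed for pNPP phosphatase activity at pH 6.0, read at 405 nm.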

[5] = Inhibition of Yersinia PTPase; design: species or system Yersinia sp.
[6] = target: T2, Tyrosine-protein phosphatase non-receptor type 2 (Homo sapiens, UniProt P17706); assay: Inhibition of TCPTP
T2 sequence (P17706 whole entry): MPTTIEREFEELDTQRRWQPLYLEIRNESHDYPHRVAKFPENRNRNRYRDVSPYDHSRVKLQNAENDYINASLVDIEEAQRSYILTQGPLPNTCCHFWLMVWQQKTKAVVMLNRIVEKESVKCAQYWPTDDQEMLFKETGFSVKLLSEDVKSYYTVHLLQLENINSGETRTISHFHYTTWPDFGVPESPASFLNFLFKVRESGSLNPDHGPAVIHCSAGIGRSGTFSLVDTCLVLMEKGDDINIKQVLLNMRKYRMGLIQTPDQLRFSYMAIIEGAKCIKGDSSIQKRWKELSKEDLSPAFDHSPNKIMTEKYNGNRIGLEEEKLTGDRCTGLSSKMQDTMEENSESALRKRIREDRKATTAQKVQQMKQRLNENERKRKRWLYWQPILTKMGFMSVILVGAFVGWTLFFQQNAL

[7] = target: T1, Receptor-type tyrosine-protein phosphatase F; assay: Inhibition of human recombinant LAR upto 100 uM; settings: in the assay text read “at 20 ug/mL” for “upto 100 uM”; how it was run: as §1
[8] = target: T3, Receptor-type tyrosine-protein phosphatase C (Homo sapiens, UniProt P08575); assay: Inhibition of CD45
T3 sequence (P08575 whole entry): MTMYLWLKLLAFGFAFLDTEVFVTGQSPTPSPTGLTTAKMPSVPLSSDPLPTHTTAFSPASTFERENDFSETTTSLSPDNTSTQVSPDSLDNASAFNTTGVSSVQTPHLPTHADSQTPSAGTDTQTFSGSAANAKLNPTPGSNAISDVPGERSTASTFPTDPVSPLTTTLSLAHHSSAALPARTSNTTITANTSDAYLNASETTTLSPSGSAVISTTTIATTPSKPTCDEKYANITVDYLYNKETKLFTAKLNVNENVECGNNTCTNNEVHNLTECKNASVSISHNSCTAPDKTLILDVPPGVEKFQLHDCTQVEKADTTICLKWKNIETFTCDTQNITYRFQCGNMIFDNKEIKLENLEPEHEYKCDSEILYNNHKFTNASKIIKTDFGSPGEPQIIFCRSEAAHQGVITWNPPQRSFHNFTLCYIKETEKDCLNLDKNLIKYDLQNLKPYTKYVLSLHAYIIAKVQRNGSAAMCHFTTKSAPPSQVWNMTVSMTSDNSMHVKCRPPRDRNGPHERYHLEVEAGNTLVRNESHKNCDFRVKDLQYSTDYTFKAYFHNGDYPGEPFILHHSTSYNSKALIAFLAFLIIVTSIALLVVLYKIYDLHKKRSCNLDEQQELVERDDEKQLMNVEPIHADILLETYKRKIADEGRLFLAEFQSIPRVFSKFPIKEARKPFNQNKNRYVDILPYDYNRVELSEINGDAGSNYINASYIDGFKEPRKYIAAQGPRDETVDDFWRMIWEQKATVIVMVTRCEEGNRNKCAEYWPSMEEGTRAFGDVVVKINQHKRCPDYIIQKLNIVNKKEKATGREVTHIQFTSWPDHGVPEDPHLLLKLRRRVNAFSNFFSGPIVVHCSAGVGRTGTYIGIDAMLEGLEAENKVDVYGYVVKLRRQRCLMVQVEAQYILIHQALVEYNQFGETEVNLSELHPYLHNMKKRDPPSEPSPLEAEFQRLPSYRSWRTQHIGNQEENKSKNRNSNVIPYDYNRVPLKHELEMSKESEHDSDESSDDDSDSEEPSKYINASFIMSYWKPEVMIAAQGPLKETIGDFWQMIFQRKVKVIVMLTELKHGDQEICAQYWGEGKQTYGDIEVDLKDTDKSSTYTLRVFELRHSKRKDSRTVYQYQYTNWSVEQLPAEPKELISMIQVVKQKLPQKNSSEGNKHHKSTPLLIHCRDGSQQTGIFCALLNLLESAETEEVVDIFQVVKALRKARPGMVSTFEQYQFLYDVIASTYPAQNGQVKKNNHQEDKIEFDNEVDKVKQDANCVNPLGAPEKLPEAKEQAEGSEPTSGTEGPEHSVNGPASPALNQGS

[9] = target: T4, Tyrosine-protein phosphatase non-receptor type 1 (Homo sapiens, UniProt P18031); assay: Inhibition of PTP1B
T4 sequence (P18031 whole entry): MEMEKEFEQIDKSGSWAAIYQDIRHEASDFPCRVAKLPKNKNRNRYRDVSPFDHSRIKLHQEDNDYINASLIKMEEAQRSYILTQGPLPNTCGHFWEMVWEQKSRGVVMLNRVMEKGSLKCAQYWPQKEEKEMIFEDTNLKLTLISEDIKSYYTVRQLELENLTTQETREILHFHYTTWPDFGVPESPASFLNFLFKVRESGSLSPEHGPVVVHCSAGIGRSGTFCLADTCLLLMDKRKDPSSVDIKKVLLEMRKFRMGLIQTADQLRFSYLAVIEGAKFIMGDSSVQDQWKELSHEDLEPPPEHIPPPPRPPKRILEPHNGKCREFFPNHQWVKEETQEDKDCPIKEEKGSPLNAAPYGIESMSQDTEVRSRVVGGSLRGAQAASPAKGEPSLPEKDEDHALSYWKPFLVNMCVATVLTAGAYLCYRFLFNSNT

T1 sequence (P10586 whole entry): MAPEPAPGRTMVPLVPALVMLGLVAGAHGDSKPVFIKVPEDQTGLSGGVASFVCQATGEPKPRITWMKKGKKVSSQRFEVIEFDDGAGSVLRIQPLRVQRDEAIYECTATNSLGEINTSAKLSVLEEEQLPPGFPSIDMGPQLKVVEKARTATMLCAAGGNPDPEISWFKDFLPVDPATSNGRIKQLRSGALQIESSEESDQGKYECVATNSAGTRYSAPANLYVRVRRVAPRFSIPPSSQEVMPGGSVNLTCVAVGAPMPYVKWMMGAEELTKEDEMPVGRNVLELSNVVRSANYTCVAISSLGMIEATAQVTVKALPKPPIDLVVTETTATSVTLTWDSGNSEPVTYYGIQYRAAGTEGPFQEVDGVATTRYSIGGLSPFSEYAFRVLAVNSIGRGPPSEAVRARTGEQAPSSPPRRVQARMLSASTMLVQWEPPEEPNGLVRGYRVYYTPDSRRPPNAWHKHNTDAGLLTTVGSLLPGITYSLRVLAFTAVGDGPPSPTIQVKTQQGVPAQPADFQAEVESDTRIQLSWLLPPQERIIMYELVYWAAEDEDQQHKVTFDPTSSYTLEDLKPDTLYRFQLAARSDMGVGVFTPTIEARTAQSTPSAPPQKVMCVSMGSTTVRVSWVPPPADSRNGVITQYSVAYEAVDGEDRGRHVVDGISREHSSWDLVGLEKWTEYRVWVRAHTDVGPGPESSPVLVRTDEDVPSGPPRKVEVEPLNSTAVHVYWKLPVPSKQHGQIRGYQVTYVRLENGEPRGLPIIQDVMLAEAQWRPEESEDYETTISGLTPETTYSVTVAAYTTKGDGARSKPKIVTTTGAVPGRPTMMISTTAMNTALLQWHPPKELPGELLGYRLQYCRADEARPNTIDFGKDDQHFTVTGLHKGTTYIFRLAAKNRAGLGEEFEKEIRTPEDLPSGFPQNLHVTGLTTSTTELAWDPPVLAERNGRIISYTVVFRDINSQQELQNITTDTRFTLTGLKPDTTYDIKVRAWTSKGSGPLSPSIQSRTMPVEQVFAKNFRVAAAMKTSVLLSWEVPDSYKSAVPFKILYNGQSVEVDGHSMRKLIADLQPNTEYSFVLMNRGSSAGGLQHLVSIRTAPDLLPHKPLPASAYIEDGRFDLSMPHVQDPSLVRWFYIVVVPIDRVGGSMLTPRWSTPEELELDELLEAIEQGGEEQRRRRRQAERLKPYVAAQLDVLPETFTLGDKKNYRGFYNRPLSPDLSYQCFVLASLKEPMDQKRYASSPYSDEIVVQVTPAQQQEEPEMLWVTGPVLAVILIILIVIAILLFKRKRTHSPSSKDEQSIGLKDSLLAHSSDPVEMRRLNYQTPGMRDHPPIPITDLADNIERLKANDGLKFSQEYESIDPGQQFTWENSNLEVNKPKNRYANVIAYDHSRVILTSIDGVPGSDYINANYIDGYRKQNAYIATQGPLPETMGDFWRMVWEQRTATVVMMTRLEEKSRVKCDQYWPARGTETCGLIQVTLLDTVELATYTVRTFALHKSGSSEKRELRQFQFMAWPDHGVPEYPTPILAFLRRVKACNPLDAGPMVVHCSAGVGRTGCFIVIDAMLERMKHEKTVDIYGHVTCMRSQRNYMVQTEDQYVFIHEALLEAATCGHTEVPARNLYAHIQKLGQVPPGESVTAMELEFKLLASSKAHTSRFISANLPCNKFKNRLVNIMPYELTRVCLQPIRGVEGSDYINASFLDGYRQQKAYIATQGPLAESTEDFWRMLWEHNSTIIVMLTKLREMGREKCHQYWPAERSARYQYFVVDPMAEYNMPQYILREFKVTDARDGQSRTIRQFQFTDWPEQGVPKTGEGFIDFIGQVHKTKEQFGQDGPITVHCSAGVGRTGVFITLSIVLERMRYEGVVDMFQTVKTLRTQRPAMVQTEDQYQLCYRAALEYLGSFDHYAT

Compound: O=C(O)COc1c(C(=O)O)sc(-c2ccc(NC(=O)c3cccnc3)cc2)c1Br
IC50 [3]: 320000 nM

Compound: O=C(O)C(=O)c1ccc(OCc2cc(COc3ccc(C(=O)C(=O)O)cc3)cc(COc3ccc(C(=O)C(=O)O)cc3)c2)cc1
IC50 [5]: 1700 nM

Compound: CSc1ccnc(C[S+]([O-])c2nc3cc(OC(C)C)ccc3[nH]2)c1 (stereo unspecified)
IC50 [3]: 18200 nM
IC50 [6]: 680 nM

Compound: CC(=O)NC(Cc1ccc(N(C(=O)C(=O)O)c2ccccc2C(=O)O)c2ccccc12)C(=O)NCCCCCOc1cc2ccccc2cc1C(=O)O (stereo unspecified)
Ki [3]: 1300 nM
Ki [6]: 49 nM

Compound: O=C(O)COc1c(O)cc(-c2cc(C(F)(F)F)cc(C(F)(F)F)c2)cc1OCc1cccc(C(F)(F)F)c1
IC50 [8]: 280 nM
IC50 [3]: 116000 nM
IC50 [9]: 2000 nM

The next lines start with the values.

IC50 [1]: 1530 nM
Compound: COc1c(C=O)c2c(c3c1CC(C)(C)C3)C(=O)OC(O)C2 (stereo unspecified)

inhibition [2]: < 5%
Compound: COc1ccc2c(c1)CC(O)OC2=O (stereo unspecified)

inhibition [2]: 20%
Activity [4]: Active
Compound: COc1ccc2c(c1C=O)CC(O)OC2 (stereo unspecified)

IC50 [1]: 21800 nM
Compound: COc1ccc2c(c1C=O)CC(O)OC2=O (stereo unspecified)

inhibition [2]: < 5%
Compound: COc1ccc2c(c1C=O)CCOC2=O

inhibition [2]: < 5%
Activity [7]: inactive
Compound: COc1ccc(C(=O)O)c(CCO)c1CO

inhibition [2]: < 5%
Activity [7]: inactive
Compound: COC(=O)c1ccc(OC)c(C=O)c1CC=O

inhibition [2]: < 5%
Activity [7]: inactive
Compound: COC(=O)c1ccc(OC)c(CO)c1CCO
